# Experimental data published in ChEMBL document CHEMBL1137088, “Distamycin analogues with enhanced lipophilicity: synthesis and antimicrobial activity” (2004).
# Activity calls are given as the source filed them. The calls are words filed in the database; no cut-off is given here.
# Tests used:
# [1] = system: Mycolicibacterium fortuitum; assay: Antibacterial activity against Mycobacterium fortuitum NCTC 10394 strain.; type: functional
# Enterococcus faecalis [2] = assay: Antibacterial activity against Streptococcus faecalis NCTC 775 strain.; type: functional
# Proteus vulgaris = assay: Antibacterial activity against Proteus vulgaris NCTC 4175 strain.; type: functional
# Klebsiella aerogenes [3] = assay: Antibacterial activity against Klebsiella aerogenes WRL CN 345 strain.; type: functional, WRL CN 375; conditions: Klebsiella aerogenes, WRL CN 375; read-out: MIC
# [4] = Antibacterial activity against Enterobacter cloacae NCTC 10005 strain; type: functional
# Escherichia coli [5] = assay: Antibacterial activity against Escherichia coli NCTC 9001 strain; type: functional
# Aspergillus nidulans [6] = assay: Antifungal activity against Aspergillus nidulans CABI 0160037 strain; type: functional
# Candida albicans = assay: Antifungal activity against Candida albicans NCPF 3179 strain.; type: functional; conditions: Candida albicans; read-out: MIC
# Staphylococcus aureus [7] = assay: Antibacterial activity against methicillin-resistant Staphylococcus aureus (MRSA) PHLS M1 strain.; type: functional
# How it was run: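 Read-out is the minimum inhibitory concentration, reported in µM. Amoxycillin is tested alongside as the reference antibiotic.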
# Staphylococcus aureus [8] = assay: Antibacterial activity against Staphylococcus aureus NCTC 6571 strain.; type: functional
# Aspergillus niger [9] = assay: Antifungal activity against Aspergillus niger IMI17454 strain.; type: functional; conditions: Aspergillus niger; read-out: MIC
# Aspergillus niger [10] = assay: Antifungal activity against Aspergillus niger IMI17454 strain; na = not active; type: functional
# Escherichia coli [11] = assay: Antibacterial activity against Escherichia coli NCTC 9001 strain.; type: functional, organism-based
# [12] = Antifungal activity against Candida albicans NCPF 3179 strain; na = not active; type: functional
# Enterobacter cloacae = assay: Antibacterial activity against Enterobacter cloacae NCTC 10005 strain.; type: functional, organism-based
# Enterococcus faecalis [13] = assay: Antibacterial activity against Streptococcus faecalis NCTC 775 strain; na = not active; type: functional, organism-based
# [14] = Antibacterial activity against Proteus vulgaris NCTC 4175 strain; na = not active; type: functional
# Aspergillus nidulans [15] = assay: Antifungal activity against Aspergillus nidulans CABI 0160037 strain; na = not active; type: functional
# [16] = system: Mycolicibacterium fortuitum; assay: Antibacterial activity against Mycobacterium fortuitum NCTC 10394 strain; na = not active; type: functional, organism-based
# Staphylococcus aureus [17] = assay: Antibacterial activity against MRSA PHLS M1 strain; na = not active; type: functional, organism-based
# Klebsiella aerogenes [18] = assay: Antibacterial activity against Klebsiella aerogenes WRL CN 345 strain; na = not active; type: functional, organism-based
# Enterococcus faecalis [19] = assay: Antibacterial activity against Streptococcus faecalis NCTC 775 strain=; type: functional
# [20] = system: Mycolicibacterium fortuitum; assay: Antibacterial activity against Mycobacterium fortuitum NCTC 10394 strain=; type: functional
SMILES,MIC [1],MIC (Enterococcus faecalis [2]),MIC (Proteus vulgaris),MIC (Klebsiella aerogenes [3]),MIC [4],MIC (Escherichia coli [5]),MIC (Aspergillus nidulans [6]),MIC (Candida albicans),MIC (Staphylococcus aureus [7]),MIC (Staphylococcus aureus [8]),MIC (Aspergillus niger [9]),MIC (Escherichia coli [11]),MIC [12],MIC (Enterobacter cloacae),MIC (Enterococcus faecalis [13]),MIC (Staphylococcus aureus [17]),further results
Cc1sc(NC(=O)c2cc(NC=O)cn2C)cc1C(=O)Nc1cc(C(=O)NCCCN(C)C)n(C)c1,159 µM,79.6 µM,79.6 µM,159 µM,159 µM,159 µM,159 µM,159 µM,159 µM,39.8 µM,159 µM,,,,,,
CCn1cc(NC(=O)c2nc(NC(=O)c3nc(NC=O)cn3CC)cn2CC)nc1C(=O)NCCCN(C)C,,,,,,,,,,19 µM,,inactive,inactive,inactive,inactive,inactive,MIC (Aspergillus niger [10]): inactive; MIC [14]: inactive; MIC (Aspergillus nidulans [15]): inactive; MIC [16]: inactive; MIC (Klebsiella aerogenes [18]): inactive
Cn1cc(NC(=O)c2cc(NC(=O)c3cc(NC=O)cn3C)cn2C)cc1C(=O)NCCCN1CCCC1,78.5 µM,,157 µM,157 µM,157 µM,157 µM,157 µM,157 µM,,1200 µM,157 µM,,,,inactive,inactive,
COc1cccc(C(=O)Nc2nc(C(=O)Nc3cc(C(=O)Nc4cc(C(=O)NCCCN(C)C)n(C)c4)n(C)c3)c(C(C)C)s2)c1,65.5 µM,32.7 µM,65.5 µM,32.7 µM,131 µM,65.5 µM,131 µM,131 µM,32.7 µM,32.7 µM,131 µM,,,,,,
COc1cccc(C(=O)Nc2cc(C(=O)Nc3cc(C(=O)Nc4cc(C(=O)NCCCN(C)C)n(C)c4)n(C)c3)n(C)c2)c1,,,,140 µM,,,69.8 µM,,,69.8 µM,140 µM,inactive,inactive,inactive,,inactive,MIC [14]: inactive; MIC (Enterococcus faecalis [19]): 140 µM; MIC [20]: 140 µM
CC(=O)Nc1nc(C(=O)Nc2cc(C(=O)Nc3nc(C(=O)NCCCN(C)C)c(C(C)C)s3)n(C)c2)c(C(C)C)s1,17.5 µM,4.3 µM,69.8 µM,69.8 µM,69.8 µM,70 µM,,34.9 µM,4.3 µM,4.3 µM,4.3 µM,,,,,,
CC(=O)Nc1nc(C(=O)Nc2cc(C(=O)Nc3cc(C(=O)NCCCN(C)C)n(C)c3)n(C)c2)c(C(C)C)s1,74.6 µM,74.5 µM,149 µM,149 µM,149 µM,149 µM,,74.6 µM,149 µM,70 µM,149 µM,,,,,,
CC(=O)Nc1cc(C(=O)Nc2cc(C(=O)Nc3cc(C(=O)NCCCN(C)C)n(C)c3)n(C)c2)c(C)s1,,,156 µM,156 µM,,,,,,156 µM (not active),156 µM,inactive,inactive,inactive,inactive,inactive,MIC (Aspergillus nidulans [15]): inactive; MIC [16]: inactive
CC(C)n1cc(NC(=O)c2cc(NC=O)cn2C)cc1C(=O)Nc1cc(C(=O)NCCCN2CCCC2)n(C)c1,150 µM,75.2 µM,150 µM,37.6 µM,75.2 µM,inactive,150 µM,,75.2 µM,150 µM,150 µM,,inactive,,,,
